Measurements from PMC9386786 (Cell metabolism, 2022).
Where two headings read alike, the source gives them in different places.

Experiments:
[1] = test system: GDF15 and FGF21 mRNAs in Huh7 cells; assay: Hepatokine mRNA and protein levels in Huh7 cells; format: cell-based, human; conditions: for EC50: Homo sapiens
[2] = test system: hepatic Gdf15 and Fgf21 mRNAs, serum GDF15 and FGF21; assay: Hepatokine levels after intraperitoneal administration in WT C57BL/6J mice; format: in vivo, mouse
Procedure, shortened: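 WT mice received test compound ip at 2 mg/kg. For fasting/refeeding, mice were fed, fasted 24 h, or refed 2 h after a 24 h fast, and were injected 3 h before dissection. For exercise, mice ran to exhaustion on a 10°-sloped shock treadmill and were sampled before, immediately after, or 3 h after running, with food and water available. Poly(I:C) was given ip at 10 mg/kg. Hepatic mRNA was measured by RT-qPCR (Hprt-normalized) and serum GDF15/FGF21 by ELISA.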

CNOT7 = CNOT7 (Homo sapiens, UniProt Q9UIV1); assay: Gel-based deadenylase assay, CNOT7; format: biochemical
Procedure, shortened: (§1)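 Enzymes were expressed in and purified from E. coli BL21: the human CNOT6 catalytic domain (aa 153–557) and full-length human CNOT7 and CNOT8. Each enzyme (2.5 μM final) was preincubated with inhibitor at the indicated concentrations for 1 h at 37 °C. 5′-FITC-labelled poly(A)20 RNA (50 nM final) was then added for 1.5 h at 37 °C, and deadenylation was resolved on gel.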

[3] = test system: 3' UTRs of human GDF15 and FGF21 and mouse Gdf15 and Fgf21 mRNAs; assay: 3' UTR luciferase assay in Huh7 cells; format: cell-based
Procedure, shortened: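 Human GDF15/FGF21 3′UTRs (amplified from Huh7 cDNA) and mouse Gdf15/Fgf21 3′UTRs (from WT mouse liver cDNA) were cloned downstream of the firefly luciferase coding region. These plasmids (50–100 ng) were lipofected into Huh7 cells together with a Renilla luciferase (TK) control. Firefly and Renilla activities were measured by dual-luciferase assay, and firefly signal was normalized to Renilla to correct for transfection efficiency.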

[4] = test system: C57BL/6J WT mice kept on a high-fat diet; assay: HFD-induced obese mouse model, treatment twice a week for 12 weeks; format: in vivo
Procedure, shortened: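 From 8 weeks of age, male and female C57BL/6J mice were fed high-fat diet for 12 weeks and given test compound (2 mg/kg) or vehicle ip twice weekly. Measurements included: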

[5] = test system: GDF15 and FGF21 mRNAs in primary hepatocytes and Huh7 cells; assay: mRNA stability assay with actinomycin D; format: cell-based; conditions: with actinomycin D 5 μg/mL; iD1 5 μM
Procedure, shortened: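 Mouse primary hepatocytes and Huh7 cells were treated with actinomycin D (5 μg/mL) plus DMSO vehicle or test compound (5 μM in hepatocytes) for a time course. Before actinomycin D, Huh7 cells were pretreated with Wy-14643 (200 μM, 6 h) to induce FGF21 mRNA. Transcripts were measured by RT-qPCR, normalized to Hprt or GAPDH, and expressed as percent of the initial level. Half-lives were fitted by first-order decay; n = 3.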

CNOT8 = CNOT8 (Homo sapiens, UniProt Q9UFF9); assay: Gel-based deadenylase assay, CNOT8; format: biochemical
Procedure, shortened: as §1

[6] = test system: translation of Gdf15 and Fgf21 mRNAs in liver; assay: Polysome profiling of livers of treated mice; format: in vivo, mouse
WT mice [7] = format: in vivo, mouse; conditions: single administration
[8] = test system: promoter activity of GDF15 and FGF21 genes; assay: Promoter luciferase reporter assay in Huh7 cells; format: cell-based, human
Procedure, shortened: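 Human GDF15 or FGF21 promoters were PCR-amplified from Huh7 genomic DNA and placed upstream of firefly luciferase; a promoter-less construct served as control. Constructs (50–100 ng) were lipofected into Huh7 cells with a Renilla luciferase (TK) control, and cells were treated with vehicle or test compound. Firefly activity was read by dual-luciferase assay and normalized to Renilla.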

WT mice [9] = assay: Oxygen consumption and RER; format: in vivo, mouse
Procedure, shortened: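 WT mice received a single ip injection of vehicle or test compound (2 mg/kg). They were then housed singly on a 12 h light/dark cycle, either fed or food-deprived. VO2 and VCO2 were recorded at 25 °C by indirect calorimetry, and dark- and light-cycle averages were taken. VO2 was expressed per kg body weight per hour, and RER was calculated as VCO2/VO2.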

WT mice [10] = assay: Food intake and body weight after a single administration in mice; format: in vivo, mouse; conditions: for ED50: Mus musculus, ip
[11] = test system: Gdf15 and Fgf21 mRNAs in primary hepatocytes; assay: Hepatokine mRNA levels in mouse primary hepatocytes; format: cell-based; conditions: for EC50: Mus musculus, Hepatocyte
Procedure, shortened: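 Hepatocytes were isolated from 8-week-old male mice by portal vein perfusion and collagenase digestion, Percoll-purified, plated on collagen I, and cultured in William's E medium. Huh7 cells were grown in DMEM with 10% FBS. Cells were exposed to test compound at graded concentrations and for various times. mRNAs were quantified by RT-qPCR, normalized to Hprt (mouse) or GAPDH (human); n = 3 per group. EC50 was derived from the concentration–response curves.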

[12] = test system: neurons in NTS, AP and PVN; assay: c-Fos immunofluorescence in the brain; format: in vivo, mouse
CNOT6 = CNOT6 (Homo sapiens, UniProt Q9ULM6); assay: Gel-based deadenylase assay, CNOT6; format: biochemical; conditions: compared to CNOT6L
Procedure, shortened: as §1

CNOT6L = CNOT6L (Homo sapiens, UniProt Q96LI5); assay: Gel-based deadenylase assay, CNOT6L; format: biochemical
[13] = ref Xiong et al., 2017; cited from earlier work
[14] = male and female mice, IP twice a week

Chain of CNOT8 (Q9UFF9 whole entry): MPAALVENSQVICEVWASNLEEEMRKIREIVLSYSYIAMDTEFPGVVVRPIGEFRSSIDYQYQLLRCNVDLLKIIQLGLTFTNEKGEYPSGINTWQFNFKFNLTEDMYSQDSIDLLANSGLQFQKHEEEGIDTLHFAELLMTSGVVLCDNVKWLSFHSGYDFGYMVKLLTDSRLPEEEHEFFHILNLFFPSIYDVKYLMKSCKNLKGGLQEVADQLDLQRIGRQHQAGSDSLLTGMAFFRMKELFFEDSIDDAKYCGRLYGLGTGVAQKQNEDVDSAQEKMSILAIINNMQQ
Chain of CNOT7 (Q9UIV1 whole entry, the tested form may be a part): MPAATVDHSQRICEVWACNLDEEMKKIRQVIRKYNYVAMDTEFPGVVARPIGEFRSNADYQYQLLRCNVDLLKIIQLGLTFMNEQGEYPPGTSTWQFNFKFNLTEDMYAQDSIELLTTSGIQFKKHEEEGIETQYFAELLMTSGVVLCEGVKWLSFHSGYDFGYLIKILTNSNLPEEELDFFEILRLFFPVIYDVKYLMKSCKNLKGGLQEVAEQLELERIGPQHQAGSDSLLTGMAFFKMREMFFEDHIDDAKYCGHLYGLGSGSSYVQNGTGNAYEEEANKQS
Chain of CNOT6L (Q96LI5 158-555): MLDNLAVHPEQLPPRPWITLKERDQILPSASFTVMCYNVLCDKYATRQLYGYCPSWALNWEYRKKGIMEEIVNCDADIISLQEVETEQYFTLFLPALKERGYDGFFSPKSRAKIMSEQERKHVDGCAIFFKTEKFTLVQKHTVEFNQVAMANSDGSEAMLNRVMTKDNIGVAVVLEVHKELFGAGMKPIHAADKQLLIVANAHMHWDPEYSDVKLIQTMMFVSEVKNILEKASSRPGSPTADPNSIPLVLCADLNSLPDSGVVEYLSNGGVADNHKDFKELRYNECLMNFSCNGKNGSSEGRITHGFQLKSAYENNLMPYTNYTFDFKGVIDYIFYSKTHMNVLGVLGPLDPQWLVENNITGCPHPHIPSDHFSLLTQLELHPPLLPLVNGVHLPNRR
Chain of CNOT6 (Q9ULM6 153-557): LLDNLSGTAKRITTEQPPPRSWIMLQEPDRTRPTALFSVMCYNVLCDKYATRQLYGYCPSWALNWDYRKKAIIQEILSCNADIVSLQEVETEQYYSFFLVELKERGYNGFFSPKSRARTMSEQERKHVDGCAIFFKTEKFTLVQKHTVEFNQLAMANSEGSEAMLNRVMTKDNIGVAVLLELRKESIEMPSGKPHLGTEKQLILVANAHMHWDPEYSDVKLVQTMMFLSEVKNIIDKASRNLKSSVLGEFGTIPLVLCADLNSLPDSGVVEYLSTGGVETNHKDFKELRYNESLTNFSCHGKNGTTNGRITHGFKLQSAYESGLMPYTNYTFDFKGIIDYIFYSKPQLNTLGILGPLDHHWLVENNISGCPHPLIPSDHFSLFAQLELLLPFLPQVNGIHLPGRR

## Cc1cccc(Nc2cc(Cl)nc(SCC(=O)O)n2)c1C [WY-14643, reference compound]
[1]; 200 μM, 6 h
  FGF21 mRNA in Huh7 cells: increased

## poly(I:C) [reference compound]
[2]; IP 10 mg/kg
  hepatic Gdf15 mRNA: increased

## CC(C)=CCC(O)C1=CC(=O)c2c(O)ccc(O)c2C1=O (stereo not drawn) [iD1]
[1]; Huh-7, read-out: EC50 for FGF21 mRNA
  EC50: 1.61 µM
[1]; Huh-7, read-out: EC50 for GDF15 mRNA
  EC50: 0.53 µM
[1]; Huh7 cells
  GDF15 and FGF21 protein abundance: increased
[1]; combination, Huh7 cells, 6 h
  effects of thapsigargin and WY-14643 on GDF15 and FGF21 mRNA levels: potentiated
CNOT7
  inhibition of CNOT7: did not inhibit
[3]
  decrease of luciferase activity by 3' UTRs of GDF15/FGF21 mRNAs: reversed
[4]; HFD
  obesity-induced hyperlipidemia, hyperglycemia, and hyperinsulinemia: ameliorated
[4]; HFD obese mice
  hepatic steatosis and lipid accumulation in adipose tissues: reversed
[4]; HFD, long-term treatment, ITT and GTT
  insulin sensitivity and glucose tolerance: improved
[4]; [14]
  HFD-induced gain of body weight: dramatically decreased
  food intake on HFD: suppressed
[5]
  degradation of GDF15 and FGF21 mRNAs: potently suppressed degradation
CNOT8
  inhibition of CNOT8: did not inhibit
[6]
  global translation: did not affect
  translational efficacy of Gdf15 and Fgf21 mRNAs: not affected
WT mice [7]
  serum insulin levels: decrease
  serum ketone body levels: increasing
  serum triglycerides: reduced
[8]
  promoter activity of GDF15 and FGF21 genes: did not alter
WT mice [9]; fasted condition, relative to Veh
  oxygen consumption: consumed more oxygen
WT mice [9]; fed condition
  respiratory exchange rate (RER): significantly reduced
WT mice [10]; Cnot6l whole-body KO mice
  effects on food intake, body weight, serum triglycerides, ketone bodies, hepatic Gdf15 and Fgf21 mRNAs in Cnot6l−/− mice: did not induce significant effects
WT mice [10]; read-out: EC50 for body weight
  ED50: 1.23 mg/kg
WT mice [10]; read-out: EC50 for food intake
  ED50: 1.43 mg/kg
WT mice [10]; single administration
  body weight: significantly reduced
[11]; read-out: EC50 for Fgf21 mRNA
  EC50: 2.08 µM
[11]; read-out: EC50 for Gdf15 mRNA
  EC50: 1.11 µM
[11]; mouse primary hepatocytes and Huh7 cells, dose- and time-dependent
  levels of hepatokine mRNAs (GDF15, FGF21, INHBE, ADM, ADAMTS1, HBEGF): increased
[12]; 3 h after administration
  c-Fos staining within NTS and AP: robust c-Fos staining
[12]; after administration
  c-Fos staining within PVN in the hypothalamus: Robust c-Fos staining
[2]; 3 h after one-time IP injection, 2 mg/kg
  levels of hepatic Gdf15 and Fgf21 mRNAs and serum GDF15 and FGF21 proteins: significantly increased
[2]; 3 h post-exercise recovery period, liver
  degradation of Gdf15 and Fgf21 mRNAs post-exercise: attenuated degradation
[2]; liver, refed after 24 h fasting
  Fgf21 mRNA suppression induced by refeeding: attenuated
CNOT6
  inhibition of CNOT6: modestly inhibited

## C/C=C(/C)C(=O)O[C@H]1C(C)=C2[C@H]([C@@H]1OC(=O)CCCCCCC)[C@@](C)(OC(C)=O)C[C@H](OC(=O)CCC)[C@@]1(O)[C@H]2OC(=O)[C@@]1(C)O [thapsigargin, reference compound]
[1]; 1 μM, 6 h
  GDF15 mRNA in Huh7 cells: increased

## Nc1ncnc2c1ncn2[C@@H]1O[C@H](COP(=O)(O)O)[C@@H](O)[C@H]1O [AMP]
CNOT6L
  IC50: 76.3 µM

B1: GDF15 protein: Growth differentiation factor 15, circulating secretory protein (protein, UniProt Q99988 195-308, looked up)
Growth/differentiation factor …: ARARNGDHCPLGPGRCCRLHTVRASLEDLGWADWVLSPREVQVTMCIGACPSQFRAANMHAQIKTSLHRLKPDTVPAPCCVPASYNPMVLIQKTDTGVSLQTYDDLLAKDCHCI
[13]
  half-life of circulating protein: 3 h
